Source: ChEMBL document CHEMBL1133693, “Peptide and peptide mimetic inhibitors of antigen presentation by HLA-DR class II MHC molecules. Design, structure-activity relationships, and X-ray crystal structures” (J Med Chem, 2000)
Starred links: 1 amine or outer side, 2 acyl side, 3 side chain; linkers in the order of their positions; H or OH if unused. Non-standard residues stand in square brackets, D forms with d. Residues, ends and D or L forms follow the SMILES beside them. *: point of attachment. X11 = O=C([C@H](N[*:1])[C@H](O)[C@@H](O)[C@@H](O)CO)[*:2]; X3 = O=C([C@@H](N[*:1])[C@H](O)[C@H](O)[C@@H](O)CO)[*:2]; X10 = O=C([C@H](Cc1ccc2c(c1)OCO2)N[*:1])[*:2]; X4 = O=C([C@H](CC1CC2CCC1CC2)N[*:1])[*:2]; X5 = CC1CCC(C[C@@H](N[*:1])C(=O)[*:2])CC1; X6 = CC1CCC(C[C@H](N[*:1])C(=O)[*:2])CC1; Phe(3-F) = N[C@@H](Cc1cccc(F)c1)C(=O)O; Phe(3-I) = N[C@@H](Cc1cccc(I)c1)C(=O)O; NMeCha = CN[C@@H](CC1CCCCC1)C(=O)O; NMeR = CN[C@@H](CCCNC(=N)N)C(=O)O; Cha = N[C@@H](CC1CCCCC1)C(=O)O; NMeM = CN[C@@H](CCSC)C(=O)O; NMeS = CN[C@@H](CO)C(=O)O; NMeA = CN[C@@H](C)C(=O)O; Nle = CCCC[C@H](N)C(=O)O; NHCH2CH2OH = OCCN*

Assays:
[1] = Mean relative potency is the ratio of potencies of 'Ac-(Cha)RAMASL-NH2' and compound, to inhibit MHC class II DRB1*0401
Method in brief: (§1)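 Scintillation proximity competition assay. Test compounds competed against the radioligand, and bound counts were read by scintillation. Ac-(Cha)RAMASL-NH2 was run as standard competitor in every run. Potency is the ratio of standard IC50 to compound IC50.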

[2] = Mean relative potency is the ratio of potencies of 'Ac-(Cha)RAMASL-NH2' and compound, to inhibit MHC class II DRB1*0101; method in brief: as §1

SMILES | Mean relative potency [1] | Mean relative potency [2]
CSCC[C@H](NC(=O)[C@H](C)NC(=O)[C@H](CCCN=C(N)N)N(C)C(=O)[C@H](CC1CCCCC1)NC(C)=O)C(=O)N[C@@H](C)C(=O)N[C@@H](CO)C(=O)N[C@@H](CC(C)C)C(N)=O (Ac-[Cha][NMeR]AMASL-NH2) | 0.001 | 0.001
CSCC[C@H](NC(=O)[C@H](C)NC(=O)[C@H](CCCN=C(N)N)NC(=O)[C@H](CC1CCCCC1)NC(C)=O)C(=O)N[C@@H](C)C(=O)N(C)[C@@H](CO)C(=O)N[C@@H](CC(C)C)C(N)=O (Ac-[Cha]RAMA[NMeS]L-NH2) | 0.97 | 0.5
CSCC[C@H](NC(=O)[C@H](C)NC(=O)[C@H](CCCN=C(N)N)NC(=O)[C@H](Cc1cccc(I)c1)NC(C)=O)C(=O)N[C@@H](C)C(=O)N[C@@H](CO)C(=O)N[C@@H](CC(C)C)C(N)=O (Ac-[Phe(3-I)]RAMASL-NH2) | 1.56 | 0.61
CSCC[C@H](NC(=O)[C@H](CCSC)NC(=O)[C@H](CCCN=C(N)N)NC(=O)[C@H](CC1CCCCC1)NC(C)=O)C(=O)N[C@@H](C)C(N)=O (Ac-[Cha]RMMA-NH2) | 0.15 | 0.59
CCCC[C@H](NC(=O)[C@H](C)NC(=O)[C@H](CCCN=C(N)N)NC(=O)[C@H](CC1CCCCC1)NC(C)=O)C(=O)N[C@@H](C)C(=O)N[C@@H](CO)C(=O)N[C@@H](CC(C)C)C(N)=O (Ac-[Cha]RA[Nle]ASL-NH2) | 0.4 | 0.77
CSCC[C@H](NC(=O)[C@H](C)NC(=O)[C@H](CCCN=C(N)N)NC(=O)[C@H](Cc1ccc2c(c1)OCO2)NC(C)=O)C(=O)N[C@@H](C)C(=O)N[C@@H](CO)C(=O)N[C@@H](CC(C)C)C(N)=O (Ac-[X10]RAMASL-NH2) | 1.65 | 1.31
CSCC[C@H](NC(=O)[C@H](C)NC(=O)[C@H](CCCN=C(N)N)NC(=O)[C@@H](CC1CCC(C)CC1)NC(C)=O)C(=O)N[C@@H](C)C(=O)N[C@@H](CO)C(=O)N[C@@H](CC(C)C)C(N)=O (stereo not given in full) (Ac-[X5]RAMASL-NH2) | 0.93 | 1.17
CSCC[C@H](NC(=O)[C@H](CCSC)NC(=O)[C@H](CCCN=C(N)N)NC(=O)[C@H](CC1CCCCC1)NC(C)=O)C(=O)N[C@@H](C)C(=O)NCCO (Ac-[Cha]RMMA-NHCH2CH2OH) | 1.04 | 0.33
CSCC[C@H](NC(=O)[C@H](CCCN=C(N)N)NC(=O)[C@H](CC1CCCCC1)NC(C)=O)C(=O)N[C@@H](CCSC)C(=O)N[C@H](C=O)[C@H](O)[C@H](O)[C@@H](O)CO (Ac-[Cha]RMM[X3]-aldehyde) | 0.16 | 0.12
CSCC[C@H](NC(=O)[C@H](C)NC(=O)[C@H](CCCN=C(N)N)NC(=O)[C@H](CC1CCCCC1)N(C)C(C)=O)C(=O)N[C@@H](C)C(=O)N[C@@H](CO)C(=O)N[C@@H](CC(C)C)C(N)=O (Ac-[NMeCha]RAMASL-NH2) | 0.67 | 0.25
CSCC[C@@H](C(=O)N[C@@H](C)C(=O)N[C@@H](CO)C(=O)N[C@@H](CC(C)C)C(N)=O)N(C)C(=O)[C@H](C)NC(=O)[C@H](CCCN=C(N)N)NC(=O)[C@H](CC1CCCCC1)NC(C)=O (Ac-[Cha]RA[NMeM]ASL-NH2) | 0.005 | 0.046
CSCC[C@H](NC(=O)[C@H](C)NC(=O)[C@H](CCCN=C(N)N)NC(=O)[C@H](CC1CC2CCC1CC2)NC(C)=O)C(=O)N[C@@H](C)C(=O)N[C@@H](CO)C(=O)N[C@@H](CC(C)C)C(N)=O (stereo not given in full) (Ac-[X4]RAMASL-NH2) | 1.22 | 0.68
CSCC[C@H](NC(=O)[C@H](CCSC)NC(=O)[C@H](CCCN=C(N)N)NC(=O)[C@H](CC1CCCCC1)NC(C)=O)C(=O)N[C@@H](C)C(=O)N[C@@H](CO)C(N)=O (Ac-[Cha]RMMAS-NH2) | 0.85 | 1.38
CSCC[C@H](NC(=O)[C@H](C)NC(=O)[C@H](CCCN=C(N)N)NC(=O)[C@H](CC1CCCCC1)NC(C)=O)C(=O)N[C@H](C)C(=O)N[C@@H](CO)C(=O)N[C@H](C(N)=O)C(C)(C)C | 1.46 | 1.64
CSCC[C@H](NC(=O)[C@H](C)NC(=O)[C@H](CCCN=C(N)N)NC(=O)[C@H](CC1CCCCC1)NC(C)=O)C(=O)N1CCC[C@@H]1C(=O)N[C@@H](CO)C(=O)N[C@@H](CC(C)C)C(N)=O | 0.7 | 1.37
CSCC[C@H](NC(=O)[C@H](C)NC(=O)[C@H](CCCN=C(N)N)NC(=O)[C@H](CC1CCCCC1)NC(C)=O)C(=O)N[C@H](C)C(=O)N[C@@H](CO)C(=O)N[C@@H](CC(C)C)C(=O)N(C)C | 1.6 | 1.4
CC[C@@H](C)[C@H](NC(=O)[C@H](C)NC(=O)[C@H](CCCN=C(N)N)NC(=O)[C@H](CC1CCCCC1)NC(C)=O)C(=O)N[C@@H](C)C(=O)N[C@@H](CO)C(=O)N[C@@H](CC(C)C)C(N)=O | 1.01 | 0.36
CSCC[C@H](NC(=O)[C@H](C)NC(=O)[C@H](CCCN=C(N)N)NC(=O)[C@H](CC1CCC(C)CC1)NC(C)=O)C(=O)N[C@@H](C)C(=O)N[C@@H](CO)C(=O)N[C@@H](CC(C)C)C(N)=O (stereo not given in full) (Ac-[X6]RAMASL-NH2) | 1.71 | 1.37
CSCC[C@H](NC(=O)[C@H](CCCN=C(N)N)NC(=O)[C@H](CC1CCCCC1)NC(C)=O)C(=O)N[C@@H](CCSC)C(=O)N[C@@H](C=O)[C@H](O)[C@@H](O)[C@@H](O)CO (Ac-[Cha]RMM[X11]-aldehyde) | 0.81 | 0.5
CSCC[C@H](NC(=O)[C@H](C)NC(=O)[C@H](CCCN=C(N)N)NC(=O)[C@H](CC1CC2CCC1C2)NC(C)=O)C(=O)N[C@@H](C)C(=O)N[C@@H](CO)C(=O)N[C@@H](CC(C)C)C(N)=O (stereo in doubt; 2) | 1.71 | 0.52
CSCC[C@H](NC(=O)[C@H](CCSC)NC(=O)[C@H](CCCN=C(N)N)NC(=O)[C@H](CC1CCCCC1)NC(C)=O)C(=O)N[C@@H](C)C(=O)N[C@@H](CO)C(=O)N[C@@H](CC(C)C)C(N)=O (Ac-[Cha]RMMASL-NH2) | 0.88 | 1.05
CC(=O)N[C@@H](CC1CCCCC1)C(=O)N[C@@H](CCCN=C(N)N)C(=O)N[C@@H](C)C(=O)N[C@@H](CC(C)C)C(=O)N[C@@H](C)C(=O)N[C@@H](CO)C(=O)N[C@@H](CC(C)C)C(N)=O (Ac-[Cha]RALASL-NH2) | 0.54 | 0.55
CSCC[C@H](NC(=O)[C@H](C)N(C)C(=O)[C@H](CCCN=C(N)N)NC(=O)[C@H](CC1CCCCC1)NC(C)=O)C(=O)N[C@@H](C)C(=O)N[C@@H](CO)C(=O)N[C@@H](CC(C)C)C(N)=O (Ac-[Cha]R[NMeA]MASL-NH2) | 0.56 | 1.02
CSCC[C@H](NC(=O)[C@H](C)NC(=O)[C@H](CCCN=C(N)N)NC(=O)[C@H](CC1CC2CCC1C2)NC(C)=O)C(=O)N[C@@H](C)C(=O)N[C@@H](CO)C(=O)N[C@@H](CC(C)C)C(N)=O (stereo in doubt; 6) | 0.92 | 0.96
CSCC[C@H](NC(=O)[C@H](C)NC(=O)[C@H](CCCN=C(N)N)NC(=O)[C@H](Cc1cccc(F)c1)NC(C)=O)C(=O)N[C@@H](C)C(=O)N[C@@H](CO)C(=O)N[C@@H](CC(C)C)C(N)=O (Ac-[Phe(3-F)]RAMASL-NH2) | 1.19 | 0.17
